Only some compounds are listed: those with a hit (about 2.5% of all), similar ones and a draw of the others.
Platelet DG rel: inhibitors of platelet dense granule secretion, primary screen, cell-based, MLPCN, human platelets. human platelet-rich plasma, SFLLRN dense granule ATP release, luminescence. inhibition, %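 (compounds screened at 7.5 µM in platelet-rich plasma)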. 300,000 compounds, 0.22% hits. AID 1663, 2009;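 active = mean replicate score, as percent of positive control, at or above 50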
TRPC4 block: inhibitors of mouse TRPC4 channel, primary screen, Fluo4 calcium, HEK293 TRPC4beta/mu-opioid cells; Short transient receptor potential channel 4 (Mus musculus), Q9QUQ5; DAMGO-evoked Fluo4 calcium flux; stronger effect = lower value; AID 2247, 2010; 300,000 compounds, 0.39% hits; B-score at 10 µM;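 active = B-score over 3 SD under the library average, no early fluorescence shift, positive overall ratio signal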
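test system = HEK293 cells with stable TRPC4beta plus mu-opioid receptor expression | detection = Fluo4 Ca2+ flux fluorescence | read-out = integrated fluorescence ratio relative to baseline, converted to per-well B score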
TRPC4 agonist: activators of mouse TRPC4 channel, primary screen, Fluo4 calcium, HEK293 TRPC4beta/mu-opioid cells | Fluo4 calcium fluorescence; stronger effect = higher value | B-score at 10 µM | 310,000 compounds, 0.49% hits | AID 2237, 2010;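 active = B-score above 5 SD of library B-scores, and initial fluorescence ratio not above library mean plus 5 SD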;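 note: positive B-score marks a calcium rise read as TRPC4 activation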
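Assay system: HEK293 cells stably co-expressing mouse TRPC4beta and mu-opioid receptor / Timing: Fluo4 dye loading 45 min at room temperature, 110 s recording / Signal: Fluo4 calcium-sensitive dye fluorescence, kinetic, 1 Hz baseline / Read-out: integrated baseline-normalised fluorescence ratio, converted to per-well B score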
TRPC6 inhibitor: mouse TRPC6 channel inhibitors, primary screen, cell-based, HEK293, membrane potential dye | 310,000 compounds, 1.1% hits | B-score at 10 µM | Short transient receptor potential channel 6 (Mus musculus), Q61143 | ACh-evoked depolarization; stronger effect = lower value;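 active = B-score under library mean minus 3 SD, initial fluorescence not abnormally high, positive integrated signal ratio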;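 note: B-score derived from integrated fluorescence ratio over the kinetic read; more negative B-score means stronger inhibition of depolarization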
Target sequence (Q61143 whole entry, looked up): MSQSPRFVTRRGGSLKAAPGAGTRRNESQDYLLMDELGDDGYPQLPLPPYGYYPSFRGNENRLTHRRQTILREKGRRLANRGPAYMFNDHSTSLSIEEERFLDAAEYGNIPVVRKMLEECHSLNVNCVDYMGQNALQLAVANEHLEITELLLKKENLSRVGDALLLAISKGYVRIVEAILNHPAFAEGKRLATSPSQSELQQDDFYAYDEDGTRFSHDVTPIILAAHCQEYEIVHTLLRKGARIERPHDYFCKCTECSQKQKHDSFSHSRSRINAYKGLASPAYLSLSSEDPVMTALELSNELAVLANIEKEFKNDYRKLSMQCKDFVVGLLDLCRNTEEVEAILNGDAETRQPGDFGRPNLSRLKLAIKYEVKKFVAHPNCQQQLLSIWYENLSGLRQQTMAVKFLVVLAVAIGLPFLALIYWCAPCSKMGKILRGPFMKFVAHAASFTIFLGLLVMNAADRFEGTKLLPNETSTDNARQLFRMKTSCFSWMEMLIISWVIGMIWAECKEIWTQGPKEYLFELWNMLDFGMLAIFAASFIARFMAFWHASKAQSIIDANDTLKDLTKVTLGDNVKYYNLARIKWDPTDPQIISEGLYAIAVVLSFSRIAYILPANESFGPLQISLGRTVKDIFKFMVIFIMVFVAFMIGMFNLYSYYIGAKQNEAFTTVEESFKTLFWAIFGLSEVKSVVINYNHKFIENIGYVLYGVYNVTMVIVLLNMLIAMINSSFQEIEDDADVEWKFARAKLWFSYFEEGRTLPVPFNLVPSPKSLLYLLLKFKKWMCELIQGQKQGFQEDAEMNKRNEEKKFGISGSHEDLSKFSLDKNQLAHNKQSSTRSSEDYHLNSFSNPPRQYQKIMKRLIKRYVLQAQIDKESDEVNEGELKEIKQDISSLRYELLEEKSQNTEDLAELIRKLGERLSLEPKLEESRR
TRPC4 potent: positive allosteric modulators of TRPC4, primary screen, cell-based, mouse TRPC4beta, HEK293 mu-opioid, Fluo-4 calcium | B-score at 10 µM | Short transient receptor potential channel 4 (Mus musculus), Q9QUQ5 | 310,000 compounds, 0.42% hits | DAMGO EC20, Fluo-4 Ca2+ flux; stronger effect = higher value | AID 2227, 2009;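 active = B-score of calcium response area above 5 SD of library B-scores, with initial fluorescence ratio within 5 SD of library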;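 note: B-score of integrated fluorescence ratio over time as area under calcium response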
TRPC6 act: mouse TRPC6 channel activators, primary screen, cell-based, HEK293, membrane potential dye; HEK293-TRPC6 membrane potential dye fluorescence; stronger effect = higher value; Short transient receptor potential channel 6 (Mus musculus), Q61143; 310,000 compounds, 0.13% hits; B-score at 10 µM;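 active = B-score of the integrated fluorescence ratio above library mean plus 3 SD, and starting fluorescence ratio within library mean plus 5 SD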;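 note: higher score means more depolarization so channel activation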
TRPC4 spec 2: mouse TRPC4 off-target activity of TRPC6 inhibitors, second screen; 920 compounds, 42% hits; inhibition, % at 10 µM; shares compounds with TRPC6 inhibitor; HEK293 TRPC4/MOR, membrane potential dye fluorescence; channel activated by saturating DAMGO dose; AID 2776;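 active = compounds whose fluorescence signal differed from control wells by over 3 SD, either direction, in both duplicate plates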
TRPC4 spec: mouse TRPC4 modulation by TRPC6 hits, confirmation, selectivity assay for TRPC6 inhibitor project, cell-based, HEK293 TRPC4/mu-opioid, membrane potential dye; activity change, negative = inhibition, % at 10 µM; 920 compounds, 61% hits; membrane potential fluorescence; shares compounds with TRPC6 inhibitor;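 active = rise or fall in signal beyond 3 SD of buffer-only wells in both replicate plates, either sign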;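 note: integrated kinetic ratio of fluorescence range over baseline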
HEK293 MPD ctr 2-1: nonspecific membrane potential effects, parental HEK293, confirmation, counter-screen for TRPC6 inhibitor project, cell-based, second counter screen | shares compounds with TRPC6 inhibitor | parental HEK293 membrane potential dye fluorescence; maximal acetylcholine challenge after compound addition | signal change vs control, % at 10 µM | 920 compounds, 31% hits | AID 2779, 2010;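 active = membrane potential signal moving either way by over 3 SD of the maximum-effect control, in both duplicate plates, meaning non-specific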
HEK293 MPD ctr-1: membrane potential modulation in parental HEK293, confirmation, counter-screen for TRPC6 inhibitor project, cell-based. shares compounds with TRPC6 inhibitor. parental HEK293 membrane potential dye fluorescence. membrane potential signal change, % at 10 µM. 920 compounds, 60% hits;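 active = membrane potential signal shifting up or down by more than 3 SD of buffer-only wells, on both duplicate plates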
HEK293 MPD ctr-2: parental HEK293 membrane potential modulation, confirmation, counter-screen for TRPC6 modulator project, cell-based; shares compounds with TRPC6 inhibitor; membrane potential dye fluorescence; membrane potential signal change, % at 10 µM; 2,400 compounds, 51% hits; AID 488924, 2010;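 active = membrane potential signal moves up or down beyond 5 SD from buffer-only wells, on both duplicate plates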
HEK293 MPD ctr 2-2: second counter-screen for TRPC6 modulators: effect in parental HEK293 cells; shares compounds with TRPC6 inhibitor; membrane potential dye fluorescence; after compound, maximal acetylcholine stimulation; inhibition, % at 10 µM; 2,400 compounds, 14% hits; AID 488926;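 active = membrane potential signal drops by more than 5 SD from the mean control signal, in both duplicate plates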;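 note: plate controls were acetylcholine ECmax control wells for no effect and buffer only wells for full effect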
TRPC4/MOR mod: TRPC4 modulation by TRPC6 hit compounds, confirmation, selectivity assay for TRPC6 modulator project, cell-based, HEK293 TRPC4/mu-opioid, membrane potential dye, mouse; AID 488927, 2010; 2,400 compounds, 69% hits; membrane potential fluorescence; percent change from control (negative = decrease, positive = increase), % at 10 µM; shares compounds with TRPC6 inhibitor;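 active = membrane potential signal moved up or down beyond 5 SD of buffer control wells, in both duplicate plates, actives on both sides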;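 note: plate controls were assay buffer wells for no effect and DAMGO maximal-effect wells for full effect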
TRPC4/MOR inh 2: second check of whether TRPC6 modulators also affect mouse TRPC4 | shares compounds with TRPC6 inhibitor | HEK293 TRPC4/mu-opioid, membrane potential dye fluorescence; stimulated with maximal-effect DAMGO | inhibition, % at 10 µM | 2,400 compounds, 55% hits | AID 488928;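 active = drop in membrane potential signal beyond 5 SD of the control wells in both duplicate plates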;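 note: TRPC4 counter screen for TRPC6 hits run under conditions tuned for TRPC6 not TRPC4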
TRPC6 block conf: mouse TRPC6 channel inhibitors, confirmation, HEK293 cells, membrane potential dye, duplicate. ACh-evoked depolarization. inhibition, % at 10 µM. shares compounds with TRPC6 inhibitor. 3,300 compounds, 43% hits. AID 488960, 2010;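 active = fluorescence ratio falls more than 5 SD below the full-stimulation control mean, in both duplicate runs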;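 note: integrated fluorescence ratio of peak minus minimum over baseline after agonist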
TRPC6 act conf: mouse TRPC6 channel activators, confirmation, HEK293 cells, membrane potential dye, duplicate. shares compounds with TRPC6 inhibitor. 2,800 compounds, 11% hits. AID 488961, 2010. activation, % at 10 µM. HEK293-TRPC6 membrane potential dye fluorescence, FDSS;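 active = ratio signal rise beyond 5 SD above unstimulated control wells' mean, seen in both duplicate runs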;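 note: plate controls were buffer EC0 wells for no effect and acetylcholine ECmax response for full effect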
* hit, by the source's call; i = inactive; nt = not tested or not shown.

SMILES	Platelet DG rel	TRPC4 block	TRPC4 agonist	TRPC6 inhibitor	TRPC4 potent	TRPC6 act	HEK293 MPD ctr-2	HEK293 MPD ctr 2-2	TRPC4/MOR mod	TRPC4/MOR inh 2	TRPC6 block conf	TRPC6 act conf	others
CC(NC(=O)c1ccc(CS(C)(=O)=O)cc1)c1cccc2ccccc12 (stereo unspecified)	1.3	i	i	i	i	i	nt	nt	nt	nt	nt	nt
COc1ccc(CCC(C)NC2CCCCCCC2)cc1 (stereo unspecified)	-7.6	i	i	-5.71*	i	i	289.0%*	i	64.5%*	76.0%*	56.0%*	nt
Cc1cccc(CS(=O)(=O)Cc2ccc(C(=O)NCc3cccs3)o2)c1	1.8	i	i	i	i	i	nt	nt	nt	nt	nt	nt
CCOC(=O)c1cnc2c(ccc3ccccc32)c1NCCO	-2.9	i	i	i	i	i	nt	nt	nt	nt	nt	nt
COc1ccc(-c2csc(N(CCCN(C)C)C(=O)c3ccc(C(C)(C)C)cc3)n2)cc1	0.1	i	i	i	i	i	nt	nt	nt	nt	nt	nt
O=C(N/N=C/c1cccc([N+](=O)[O-])c1)C(=O)N1CCCCCC1	2.5	i	i	i	i	i	nt	nt	nt	nt	nt	nt
COc1cc(CN2CCN(C(=O)c3cccc4ccccc34)CC2)cc(OC)c1OC	7.9	i	i	i	i	i	nt	nt	nt	nt	nt	nt
CCCn1c(NCc2ccc3c(c2)OCO3)nc2ccccc21	0.2	i	i	-5.24*	i	i	i	i	8.0%*	73.5%*	44.0%*	i
Cc1ccc(C)c(CS(=O)(=O)c2cn(CC(=O)N3CCC(C)CC3)c3ccccc23)c1	-22.4	i	i	i	i	i	nt	nt	nt	nt	nt	nt
CCOC(=O)C1(Cc2cccc(OC)c2)CCN(Cc2cccn2-c2nccs2)CC1	3.6	i	i	-6.51*	i	i	207.0%*	i	33.5%*	86.0%*	i	nt
CCN(CC)CCCNc1nc(-c2ccccc2)nc2ccccc12	10.9	i	i	-8.82*	i	i	nt	nt	nt	nt	76.4%*	i	TRPC4 spec 2=40.0%*;TRPC4 spec=-27.2%*;HEK293 MPD ctr 2-1=35.0%*;HEK293 MPD ctr-1=-355.0%*
CC(=O)NC(CC(=O)Nc1nc(C)cs1)c1ccccc1 (stereo unspecified)	-2.6	i	i	i	i	i	nt	nt	nt	nt	nt	nt
CCOC(=O)c1[nH]c2ccc(F)cc2c1NC(=O)CN1CCc2cc(OC)c(OC)cc2C1	6.0	i	i	i	i	i	nt	nt	nt	nt	nt	nt
CN(C)CCNc1c2c(c(C#N)c3nc4ccccc4n13)CCCC2	-1.8	i	i	-11.2*	i	i	nt	nt	nt	nt	72.6%*	i	TRPC4 spec 2=59.5%*;TRPC4 spec=-28.1%*;HEK293 MPD ctr 2-1=48.0%*;HEK293 MPD ctr-1=-383.5%*
CC(C)(C)c1ccc(-c2nc(NCc3cccnc3)c3ccccc3n2)cc1	5.1	i	i	-6.81*	i	i	i	i	i	i	i	i
O=C(NC1CCCC1)c1noc2c1CCCCC2	0.9	i	i	-7.99*	i	i	nt	nt	nt	nt	i	i	TRPC4 spec 2=i;TRPC4 spec=i;HEK293 MPD ctr 2-1=i;HEK293 MPD ctr-1=i
COc1cc(/C=N/Nc2nncc3ccccc23)cc(OC)c1OC	10.7	i	i	-7.93*	i	i	nt	nt	nt	nt	i	i	TRPC4 spec 2=i;TRPC4 spec=-24.9%*;HEK293 MPD ctr 2-1=i;HEK293 MPD ctr-1=-457.5%*
Cc1ccn2cc(-c3ccc(O)c(O)c3)nc2c1	-1.8	i	i	-5.33*	i	i	-120.0%*	i	-23.0%*	i	i	i
CN(Cc1ccccc1)CC1CCCN(CCc2ccccc2F)C1 (stereo unspecified)	0.7	i	i	i	i	i	nt	nt	nt	nt	nt	nt
Cc1ccc(C(=O)N/C(=C\c2cn(C)c3ccccc23)C(=O)OCCN(C)C)cc1	-4.0	i	i	-7.51*	i	i	nt	nt	nt	nt	i	i	TRPC4 spec 2=57.0%*;TRPC4 spec=-15.3%*;HEK293 MPD ctr 2-1=i;HEK293 MPD ctr-1=-280.0%*
O=C1CCC([N+](=O)[O-])C(c2ccccc2C(F)(F)F)N1 (stereo unspecified)	-2.6	i	i	-5.14*	i	i	i	i	i	i	i	i
CN(C)Cc1cccc([N+](=O)[O-])c1O	0.6	i	i	i	i	i	nt	nt	nt	nt	nt	nt

Screens deposited in PubChem by several laboratories.
